Assay results taken from ChEMBL document CHEMBL1921722, “In vitro and in vivo evaluation of select kahalalide F analogs with antitumor and antifungal activities” (Bioorg Med Chem, 2011).
Converted amounts (≈) assume the structure as drawn. The source made the active and inactive calls.

Tests used:
[1] = tested on: Mycobacterium intracellulare; test: Antimicrobial activity against Mycobacterium intracellular ATCC 23068 after 5 days by MABA assay; assay type: functional, organism-based; conditions: ATCC 23068, 120 h
Method in brief: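 M. intracellulare was tested by a modified Franzblau method. Samples were serially diluted in 20% DMSO/saline, run in duplicate, and inocula were adjusted by OD630. […] IC50 is 50% growth inhibition; MIC is the lowest concentration with no detectable growth.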

A549 = test: Cytotoxicity against human A549 cells by sulforhodamine B assay; assay type: functional; conditions: read-out: GI50
Method in brief: (§1)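 Run at NCI in the DTP 60-cell-line human tumor panel by standard procedure. Compounds were first screened at a single concentration, then tested at five tenfold-spaced concentrations. GI50 is the concentration reducing treated-cell growth to half that of untreated controls; TGI is the concentration completely halting growth.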

UACC-257 = test: Cytotoxicity against human UACC257 cells by sulforhodamine B assay; assay type: functional; conditions: read-out: GI50
Method in brief: (§2)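 NCI Developmental Therapeutics Program 60-cell-line human tumor panel screen, run at NCI. A single-concentration pre-screen was followed by a five-concentration dose-response in 10-fold steps. GI50 is the concentration that reduces growth of treated cells to half that of untreated control cells. TGI is the concentration that completely halts growth.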

HT-29 = test: Cytotoxicity against human HT-29 cells by sulforhodamine B assay; assay type: functional; conditions: read-out: GI50
Method in brief: (§3)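 Run by the NCI Developmental Therapeutics Program on its 60-line human tumour cell panel using the standard procedure. Compounds went through a single-concentration prescreen first, and those active by NCI criteria went on to a five-concentration growth-inhibition test. GI50 is the concentration that cuts growth of treated cells to half that of untreated control cells.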

COLO 205 = test: Cytotoxicity against human COLO205 cells by sulforhodamine B assay; assay type: functional; conditions: read-out: GI50; method in brief: as §1
SNB-75 = test: Cytotoxicity against human SNB75 cells by sulforhodamine B assay; assay type: functional; conditions: read-out: GI50; method in brief: as §2
KM12 = test: Cytotoxicity against human KM12 cells by sulforhodamine B assay; assay type: functional; conditions: read-out: GI50; method in brief: as §2
HCC 2998 = test: Cytotoxicity against human HCC2998 cells by sulforhodamine B assay; assay type: functional; conditions: read-out: GI50; method in brief: as §3
DU-145 = test: Cytotoxicity against human DU145 cells by sulforhodamine B assay; assay type: functional; conditions: read-out: GI50; method in brief: as §3
PC-3 = test: Cytotoxicity against human PC3 cells by sulforhodamine B assay; assay type: functional; conditions: for GI50: read-out: GI50; method in brief: as §2
Hs-578T = test: Cytotoxicity against human Hs578T cells by sulforhodamine B assay; assay type: functional; method in brief: as §2
SK-OV-3 = test: Cytotoxicity against human SKOV3 cells by sulforhodamine B assay; assay type: functional; conditions: read-out: GI50; method in brief: as §2
NCI-H322M = test: Cytotoxicity against human NCI-H322M cells by sulforhodamine B assay; assay type: functional; conditions: read-out: GI50; method in brief: as §2
RPMI-8226 = test: Cytotoxicity against human RPMI8226 cells by sulforhodamine B assay; assay type: functional; conditions: read-out: GI50; method in brief: as §2
Escherichia coli = test: Antimicrobial activity against Escherichia coli ATCC 35218 by CLSI method; assay type: functional, organism-based
Fusarium sp. = test: Antimicrobial activity against Fusarium sp. by CLSI method; assay type: functional, organism-based
Cryptococcus neoformans = test: Antimicrobial activity against Cryptococcus neoformans ATCC 90113 by CLSI method; assay type: functional, organism-based
Pseudomonas aeruginosa = test: Antimicrobial activity against Pseudomonas aeruginosa ATCC 27853 by CLSI method; assay type: functional, organism-based
Aspergillus fumigatus = test: Antimicrobial activity against Aspergillus fumigatus ATCC 90906 by CLSI method; assay type: functional, organism-based
[2] = Acute toxicity in iv dosed mouse assessed as mortality; conditions: in vivo
Staphylococcus aureus = test: Antimicrobial activity against methicillin-resistant Staphylococcus aureus ATCC 43300 by CLSI method; assay type: functional, organism-based
Candida albicans = test: Antimicrobial activity against Candida albicans ATCC 90028 by CLSI method; assay type: functional, organism-based

**Q.** Which MBC [1] does the source give for `O=C(O)c1cn(C2CC2)c2cc(N3CCNCC3)c(F)cc2c1=O` [CIPROFLOXACIN] here?
**A.** > 1 µM

**Q.** And the MIC [1]?
**A.** 1 µM (≈ 0.331 µg/mL)

**Q.** For `CC(=O)O[C@H]1C(=O)[C@@]2(C)[C@H]([C@H](OC(=O)c3ccccc3)[C@]3(O)C[C@H](OC(=O)[C@H](O)[C@@H](NC(=O)c4ccccc4)c4ccccc4)C(C)=C1C3(C)C)[C@]1(OC(C)=O)CO[C@@H]1C[C@@H]2O` [PACLITAXEL], which GI50 (A549) is on record?
**A.** 4 nM

**Q.** What about the GI50 (UACC-257) of the same compound?
**A.** 40 nM

**Q.** What about the GI50 (HT-29) of the same compound?
**A.** 2 nM

**Q.** And the GI50 (COLO 205)?
**A.** 3 nM

**Q.** What about the GI50 (SNB-75) of the same compound?
**A.** 4 nM

**Q.** And the GI50 (KM12)?
**A.** 4 nM

**Q.** And the GI50 (HCC 2998)?
**A.** 3 nM

**Q.** What about the GI50 (DU-145) of the same compound?
**A.** 5 nM

**Q.** And the GI50 (PC-3)?
**A.** 4 nM

**Q.** And the TGI (PC-3; read-out: TGI)?
**A.** 10000 nM

**Q.** And the GI50 (Hs-578T; read-out: GI50)?
**A.** 3 nM

**Q.** And the TGI (Hs-578T; read-out: TGI)?
**A.** 100 nM

**Q.** And the GI50 (SK-OV-3)?
**A.** 8 nM

**Q.** And the GI50 (NCI-H322M)?
**A.** 13 nM

**Q.** What about the GI50 (RPMI-8226) of the same compound?
**A.** 2 nM

**Q.** For `C/C=C1\NC(=O)[C@H](Cc2ccccc2)NC(=O)[C@@H](C(C)C)NC(=O)[C@@H]([C@H](C)CC)NC(=O)[C@H](NC(=O)[C@H](NC(=O)[C@H](CCCN)NC(=O)[C@H]2CCCN2C(=O)[C@H](NC(=O)[C@@H](NC(=O)[C@@H](NC(=O)[C@H](NC(=O)CCCC(C)C)C(C)C)[C@@H](C)O)C(C)C)C(C)C)[C@H](C)CC)[C@H](C)OC(=O)[C@H](C(C)C)NC1=O` [KAHALALIDE F], which IC50 [1] is on record?
**A.** > 20000 nM

**Q.** And the MBC [1]?
**A.** > 20 µM

**Q.** And the MIC [1]?
**A.** > 20 µM

**Q.** What about the Activity (Escherichia coli) of the same compound?
**A.** inactive

**Q.** And the Activity (Fusarium sp.)?
**A.** Active

**Q.** And the MFC (Cryptococcus neoformans)?
**A.** 5 µM (≈ 7.39 µg/mL)

**Q.** What about the MIC (Cryptococcus neoformans) of the same compound?
**A.** 5 µM (≈ 7.39 µg/mL)

**Q.** And the Activity (Pseudomonas aeruginosa)?
**A.** inactive

**Q.** What about the MFC (Aspergillus fumigatus) of the same compound?
**A.** 20 µM (≈ 29.6 µg/mL)

**Q.** What about the MIC (Aspergillus fumigatus) of the same compound?
**A.** 10 µM (≈ 14.8 µg/mL)

**Q.** What about the GI50 (PC-3) of the same compound?
**A.** 170 nM

**Q.** And the MTD [2]?
**A.** 0.28 mg/kg

**Q.** And the Activity (Staphylococcus aureus)?
**A.** inactive

**Q.** What about the MFC (Candida albicans) of the same compound?
**A.** 20 µM (≈ 29.6 µg/mL)

**Q.** And the MIC (Candida albicans)?
**A.** 10 µM (≈ 14.8 µg/mL)

**Q.** Which MFC (Cryptococcus neoformans) does the source give for `C[C@@H]1[C@H](O)[C@@H](C)/C=C/C=C/C=C/C=C/C=C/C=C/C=C/[C@H](O[C@@H]2O[C@H](C)[C@@H](O)[C@H](N)[C@@H]2O)C[C@@H]2O[C@](O)(C[C@@H](O)C[C@@H](O)[C@H](O)CC[C@@H](O)C[C@@H](O)CC(=O)O[C@H]1C)C[C@H](O)[C@H]2C(=O)O` [AMPHOTERICIN B] here?
**A.** 0.06 µM (≈ 0.0554 µg/mL)

**Q.** What about the MIC (Cryptococcus neoformans) of the same compound?
**A.** 0.016 µM (≈ 0.0148 µg/mL)

**Q.** What about the MFC (Aspergillus fumigatus) of the same compound?
**A.** 2.5 µM (≈ 2.31 µg/mL)

**Q.** And the MIC (Aspergillus fumigatus)?
**A.** 2.5 µM (≈ 2.31 µg/mL)

**Q.** And the IC50 (Candida albicans)?
**A.** 250 nM

**Q.** What about the MFC (Candida albicans) of the same compound?
**A.** 1.25 µM (≈ 1.16 µg/mL)

**Q.** What about the MIC (Candida albicans) of the same compound?
**A.** 0.625 µM (≈ 0.578 µg/mL)
